The results in this text go back to ChEMBL document CHEMBL2331368, “Inhibitors of HIV-1 attachment. Part 9: an assessment of oral prodrug approaches to improve the plasma exposure of a tetrazole-containing derivative” (Bioorg Med Chem Lett, 2013).

A value given as a limit tells only on which side of the number the result lay.

Data set [1] can be described thus: Plasma concentration in rat at 5 mg/kg, po at 30 mins. Details: dose 5 mg/kg, route oral; call rule not given here. Type of data set: ADME, organism-based. An outline of the steps:
(§1)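 Rats received 5 mg/kg orally in 90% PEG 400/10% EtOH. The parent tetrazole concentration in plasma was measured at 30 and 120 min after dosing. Each value is the average of two rats.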

A short description of data set [2]: Plasma concentration in rat at 5 mg/kg, po at 120 mins. Type of data set: ADME, organism-based. Further details: dose 5 mg/kg, route oral. An outline of the steps:
as §1

Data set [3] has as its system Human immunodeficiency virus 1. As to the kind of experiment: Antiviral activity against HIV1 JRFL pseudotyped virions infected in HeLa CD4 CCR5 cells after 48 hrs by luciferase assay. The class given is functional, organism-based. The settings on record: Human immunodeficiency virus 1, JRFL, HeLa-CD4/CCR5, 48 h. The method in brief: (§2)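 EC50s came from a single-cycle infectivity assay with HIV JRFL pseudotyped virus. CC50s were determined by the method described in an earlier report. Values are means of two or more experiments.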

Another data set deals with Caco-2. The data set can be described thus: Permeability across human Caco2 cells at pH 6.5. Particulars: caco-2, pH 6.5. Type of data set: ADME, cell-based. (Caco-2 monolayers are a common model of the intestinal barrier.)
Data set [4] is described as follows: Cytotoxicity against human HeLa cells by XTT assay. Type of data set: cell-based. The method in brief: as §2
A further data set deals with Liver microsomes. The data set can be described thus: Prodrug conversion in human liver microsomes assessed as formation of 1-(4-benzoylpiperazin-1-yl)-2-(4-fluoro-7-(2H-tetrazol-5-yl)-1H-indol-3-yl)ethane-1,2-dione in absence of NADPH after 5 mins. The class given is ADME, Microsome. In general terms: Liver microsomes are vesicles of endoplasmic reticulum, rich in cytochrome P450 enzymes.

Data set [5] is described as follows: Half life in human liver microsomes assessed in presence of NADPH. Type of data set: ADME, Microsome.
Data set [6] in a line: Permeability across human Caco2 cells assessed as drug recovery at pH 6.5. Type of data set: ADME, cell-based. The settings on record: caco-2, pH 6.5, read-out: Drug recovery.
Data set [7] is described as follows: Oral bioavailability in rat at 5 mg/kg. Type of data set: ADME, organism-based. The settings on record: in vivo. An outline of the steps: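 Rat pharmacokinetics used 90% PEG 400/10% EtOH as vehicle. The IV dose was 1 mg/kg and the oral dose 5 mg/kg.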

As usually defined, the EC50 is the concentration at which the effect is half-maximal. Read a low EC50 as greater potency. `O=C(C(=O)N1CCN(C(=O)c2ccccc2)CC1)c1c[nH]c2c(-c3nn[nH]n3)ccc(F)c12` displayed a concentration at 0.5 h in data set [1] of 19 ng/mL. The concentration at 2 h in data set [2] was determined as 25 ng/mL. In addition, in data set [3], the EC50 was found to be 34 nM.
For orientation: CC50 means the concentration that lowers cell viability or growth by half. A higher CC50 goes with better tolerance by the cells. For `CC(C)(C)C(=O)OCn1nnc(-c2ccc(F)c3c(C(=O)C(=O)N4CCN(C(=O)c5ccccc5)CC4)c[nH]c23)n1`, the concentration at 0.5 h in [1] is 60 ng/mL. The concentration at 2 h in [2] stood at 13 ng/mL. The permeability result in the data set on Caco-2 is “ND(Insoluble)”. In addition, half-maximal cytotoxicity in data set [4] (CC50) was put at 228000 nM. The molecule further yielded an EC50 in [3] of 190 nM. For the same molecule, the Drug metabolism result in the data set with Liver microsomes is “Active”.
As usually defined, the half-life is how long it takes for the measured level to halve. In data set [1], `Cn1nnc(-c2ccc(F)c3c(C(=O)C(=O)N4CCN(C(=O)c5ccccc5)CC4)c[nH]c23)n1` registered a concentration at 0.5 h of 72 ng/mL. Further, the concentration at 2 h in data set [2] came to 207 ng/mL. In [4], this molecule gave a CC50 greater than 300000 nM. For the same molecule, in data set [5], the half-life came to 12 min. In addition, in [3], the EC50 came out at 20 nM.
Take `CC(=O)OCn1nnc(-c2ccc(F)c3c(C(=O)C(=O)N4CCN(C(=O)c5ccccc5)CC4)c[nH]c23)n1`: in data set [1], the concentration at 0.5 h turned out to be 261 ng/mL. This molecule showed a concentration at 2 h in [2] of 378 ng/mL. Further, the CC50 in data set [4] stood at 36000 nM. Besides, in data set [6], the recovery was less than 70%. Also, in data set [3], the EC50 came out at 60 nM. The Drug metabolism entry with Liver microsomes is given as “Active”.
For orientation: bioavailability means dose-corrected exposure relative to a reference, in per cent. A low value points to little systemic uptake. For the molecule `CC(C)C(OC(=O)C(C)(C)C)n1nnc(-c2ccccc2-c2ccc(Cc3c(C4CC4)nc4ccccc4c3C(=O)O)cc2)n1` (configuration not stated), the bioavailability in data set [7] amounted to 39%.
Still for that read-out and setting: next, `O=C(O)c1c(Cc2ccc(-c3ccccc3-c3nn[nH]n3)cc2)c(C2CC2)nc2ccccc12`: 11%.
